Values after ≈ are worked out from the molar mass of the structure shown.
How the values were obtained:
Type in all cases: functional
Staphylococcus aureus [1] = assay: Antibacterial activity against methicillin-resistant Staphylococcus aureus
Procedure, shortened: (§1)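 MIC by CLSI (formerly NCCLS) broth microdilution for aerobically growing bacteria.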

Streptococcus pneumoniae [2] = assay: Antibacterial activity against fluoroquinolone-resistant Streptococcus pneumoniae; procedure, shortened: as §1
Staphylococcus aureus [3] = assay: Antibacterial activity against vancomycin-intermediate methicillin-resistant Staphylococcus aureus; procedure, shortened: as §1
Staphylococcus aureus [4] = assay: Antibacterial activity against Staphylococcus aureus; procedure, shortened: as §1
[5] = test system: Mycoplasmoides pneumoniae; assay: Antibacterial activity against Mycoplasma pneumoniae
Procedure, shortened: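 Microbroth MIC following Waites et al. Isolates were titred in SP4 glucose broth by serial 10-fold dilution to count color changing units. Drug was serially diluted in antibiotic-free SP4 glucose broth and inoculated at 104 CCU/ml, then incubated at 35°C until control wells changed color. The MIC was the lowest concentration preventing color change.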

Enterococcus faecium = assay: Antibacterial activity against linezolid-susceptible Enterococcus faecium; procedure, shortened: as §1
Enterococcus faecalis [6] = assay: Antibacterial activity against Enterococcus faecalis ATCC 51922 by time kill experiments
Procedure, shortened: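 Time-kill curves run per CLSI methodology, with drug at four times the MIC measured for the isolate. Growth in drug-containing medium was followed alongside a drug-free control medium over time.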

Staphylococcus aureus [7] = assay: Antibacterial activity against methicillin-susceptible Staphylococcus aureus; procedure, shortened: as §1
Enterococcus faecalis [8] = assay: Antibacterial activity against linezolid-susceptible Enterococcus faecalis; procedure, shortened: as §1
Moraxella catarrhalis = assay: Antibacterial activity against Moraxella catarrhalis
Procedure, shortened: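 MIC determined by the CLSI (formerly NCCLS) broth microdilution procedure for aerobically growing bacteria.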

Streptococcus pyogenes = assay: Antibacterial activity against macrolide-resistant Streptococcus pyogenes; procedure, shortened: as §1
Streptococcus pneumoniae [9] = assay: Antibacterial activity against penicillin-resistant Streptococcus pneumoniae; procedure, shortened: as §1
Staphylococcus aureus [10] = assay: Antibacterial activity against community-acquired methicillin-resistant Staphylococcus aureus; procedure, shortened: as §1
Streptococcus pneumoniae [11] = assay: Antibacterial activity against Streptococcus pneumoniae; procedure, shortened: as §1
Staphylococcus [12] = assay: Antibacterial activity against coagulase-negative staphylococci; procedure, shortened: as §1
Staphylococcus [13] = assay: Antibacterial activity against methicillin-susceptible coagulase-negative staphylococci; procedure, shortened: as §1
Streptococcus pneumoniae [14] = assay: Antibacterial activity against macrolide-resistant Streptococcus pneumoniae; procedure, shortened: as §1
Legionella pneumophila = assay: Antibacterial activity against Legionella pneumophila
Procedure, shortened: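 L. pneumophila broth microdilution. Inoculum suspended in buffered yeast extract broth and added to wells holding serial antibiotic dilutions. Incubated aerobically at 34°C to 36°C for 48 h. MIC taken as the lowest concentration inhibiting visible growth.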

Staphylococcus aureus [15] = assay: Antibacterial activity against methicillin-resistant Staphylococcus aureus OC 2878 by time kill experiments
Procedure, shortened: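 Time-kill by CLSI methodology with drug at four times the MIC against MRSA OC 2878, alongside a drug-free control culture. Viable counts were followed over time.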

Staphylococcus [16] = assay: Antibacterial activity against methicillin-resistant coagulase-negative staphylococci; procedure, shortened: as §1

SMILES	MIC50 (Staphylococcus aureus [1])	MIC90 (Staphylococcus aureus [1])	MIC50 (Streptococcus pneumoniae [2])	MIC90 (Streptococcus pneumoniae [2])	MIC50 (Staphylococcus aureus [3])	MIC90 (Staphylococcus aureus [3])	MIC50 (Staphylococcus aureus [4])	MIC90 (Staphylococcus aureus [4])	MIC50 [5]	MIC90 [5]	MIC50 (Enterococcus faecium)	MIC90 (Enterococcus faecium)	MIC50 (Staphylococcus aureus [10])	MIC90 (Staphylococcus aureus [10])	MIC50 (Staphylococcus [12])	MIC90 (Staphylococcus [12])	MIC50 (Staphylococcus [13])	MIC90 (Staphylococcus [13])	MIC50 (Staphylococcus [16])	MIC90 (Staphylococcus [16])	further results
CC(=O)NC[C@H]1CN(c2ccc(N3Cc4cn(C)nc4C3)c(F)c2)C(=O)O1	1 mg/L (≈ 2.68 µM)	2 mg/L (≈ 5.36 µM)	0.5 mg/L (≈ 1.34 µM)	0.5 mg/L (≈ 1.34 µM)	0.5 mg/L (≈ 1.34 µM)	2 mg/L (≈ 5.36 µM)	1 mg/L (≈ 2.68 µM)	2 mg/L (≈ 5.36 µM)	16 mg/L (≈ 42.9 µM)	32 mg/L (≈ 85.7 µM)	1 mg/L (≈ 2.68 µM)	1 mg/L (≈ 2.68 µM)	1 mg/L (≈ 2.68 µM)	2 mg/L (≈ 5.36 µM)	0.5 mg/L (≈ 1.34 µM)	1 mg/L (≈ 2.68 µM)	0.5 mg/L (≈ 1.34 µM)	0.5 mg/L (≈ 1.34 µM)	0.5 mg/L (≈ 1.34 µM)	1 mg/L (≈ 2.68 µM)	MIC (Enterococcus faecalis [6]): 1 mg/L (≈ 2.68 µM); MIC50 (Staphylococcus aureus [7]): 1 mg/L (≈ 2.68 µM); MIC90 (Staphylococcus aureus [7]): 2 mg/L (≈ 5.36 µM); MIC50 (Enterococcus faecalis [8]): 0.5 mg/L (≈ 1.34 µM); MIC90 (Enterococcus faecalis [8]): 1 mg/L (≈ 2.68 µM); MIC50 (Moraxella catarrhalis): 2 mg/L (≈ 5.36 µM); MIC90 (Moraxella catarrhalis): 4 mg/L (≈ 10.7 µM); MIC50 (Streptococcus pyogenes): 0.5 mg/L (≈ 1.34 µM); MIC90 (Streptococcus pyogenes): 0.5 mg/L (≈ 1.34 µM); MIC50 (Streptococcus pneumoniae [9]): 0.5 mg/L (≈ 1.34 µM); MIC90 (Streptococcus pneumoniae [9]): 0.5 mg/L (≈ 1.34 µM); MIC50 (Streptococcus pneumoniae [11]): 0.5 mg/L (≈ 1.34 µM); MIC90 (Streptococcus pneumoniae [11]): 0.5 mg/L (≈ 1.34 µM); MIC50 (Streptococcus pneumoniae [14]): 0.5 mg/L (≈ 1.34 µM); MIC90 (Streptococcus pneumoniae [14]): 0.5 mg/L (≈ 1.34 µM); MIC50 (Legionella pneumophila): 4 mg/L (≈ 10.7 µM); MIC90 (Legionella pneumophila): 8 mg/L (≈ 21.4 µM); MIC (Staphylococcus aureus [15]): 1 mg/L (≈ 2.68 µM)
CC[C@H]1OC(=O)[C@H](C)[C@@H](O[C@H]2C[C@@](C)(OC)[C@@H](O)[C@H](C)O2)[C@H](C)[C@@H](O[C@@H]2O[C@H](C)C[C@H](N(C)C)[C@H]2O)[C@](C)(O)C[C@@H](C)C(=O)[C@H](C)[C@@H](O)[C@]1(C)O [ERYTHROMYCIN]																					MIC50 (Moraxella catarrhalis): 0.25 mg/L (≈ 0.341 µM); MIC90 (Moraxella catarrhalis): 0.25 mg/L (≈ 0.341 µM); MIC50 (Streptococcus pyogenes): 8 mg/L (≈ 10.9 µM); MIC90 (Streptococcus pyogenes): > 16 mg/L; MIC50 (Streptococcus pneumoniae [14]): 4 mg/L (≈ 5.45 µM); MIC90 (Streptococcus pneumoniae [14]): > 16 mg/L
C[C@H]1COc2c(N3CCN(C)CC3)c(F)cc3c(=O)c(C(=O)O)cn1c23.C[C@H]1COc2c(N3CCN(C)CC3)c(F)cc3c(=O)c(C(=O)O)cn1c23.O [LEVOFLOXACIN]			16 mg/L	> 16 mg/L					0.5 mg/L	1 mg/L											MIC50 (Legionella pneumophila): 0.12 mg/L; MIC90 (Legionella pneumophila): 0.5 mg/L
CC(=O)NC[C@H]1CN(c2ccc(N3CCOCC3)c(F)c2)C(=O)O1 [LINEZOLID]	4 mg/L (≈ 11.9 µM)	4 mg/L (≈ 11.9 µM)	0.5 mg/L (≈ 1.48 µM)	1 mg/L (≈ 2.96 µM)	1 mg/L (≈ 2.96 µM)	4 mg/L (≈ 11.9 µM)	4 mg/L (≈ 11.9 µM)	4 mg/L (≈ 11.9 µM)	> 64 mg/L	> 64 mg/L	2 mg/L (≈ 5.93 µM)	4 mg/L (≈ 11.9 µM)	4 mg/L (≈ 11.9 µM)	4 mg/L (≈ 11.9 µM)	2 mg/L (≈ 5.93 µM)	2 mg/L (≈ 5.93 µM)	1 mg/L (≈ 2.96 µM)	2 mg/L (≈ 5.93 µM)	2 mg/L (≈ 5.93 µM)	2 mg/L (≈ 5.93 µM)	MIC50 (Staphylococcus aureus [7]): 2 mg/L (≈ 5.93 µM); MIC90 (Staphylococcus aureus [7]): 4 mg/L (≈ 11.9 µM); MIC50 (Enterococcus faecalis [8]): 2 mg/L (≈ 5.93 µM); MIC90 (Enterococcus faecalis [8]): 2 mg/L (≈ 5.93 µM); MIC50 (Moraxella catarrhalis): 8 mg/L (≈ 23.7 µM); MIC90 (Moraxella catarrhalis): 8 mg/L (≈ 23.7 µM); MIC50 (Streptococcus pyogenes): 1 mg/L (≈ 2.96 µM); MIC90 (Streptococcus pyogenes): 2 mg/L (≈ 5.93 µM); MIC50 (Streptococcus pneumoniae [9]): 1 mg/L (≈ 2.96 µM); MIC90 (Streptococcus pneumoniae [9]): 1 mg/L (≈ 2.96 µM); MIC50 (Streptococcus pneumoniae [11]): 1 mg/L (≈ 2.96 µM); MIC90 (Streptococcus pneumoniae [11]): 1 mg/L (≈ 2.96 µM); MIC50 (Streptococcus pneumoniae [14]): 1 mg/L (≈ 2.96 µM); MIC90 (Streptococcus pneumoniae [14]): 1 mg/L (≈ 2.96 µM); MIC50 (Legionella pneumophila): 4 mg/L (≈ 11.9 µM); MIC90 (Legionella pneumophila): 16 mg/L (≈ 47.4 µM)
Cc1onc(-c2ccccc2)c1C(=O)N[C@@H]1C(=O)N2[C@@H]1SC(C)(C)[C@@H]2C(=O)O [OXACILLIN]	> 32 mg/L	> 32 mg/L			> 32 mg/L	> 32 mg/L							32 mg/L (≈ 79.7 µM)	32 mg/L (≈ 79.7 µM)	> 16 mg/L	> 16 mg/L	0.12 mg/L (≈ 0.299 µM)	0.25 mg/L (≈ 0.623 µM)	> 16 mg/L	> 16 mg/L	
CC1(C)S[C@@H]2[C@H](NC(=O)Cc3ccccc3)C(=O)N2[C@H]1C(=O)O [PENICILLIN G]																					MIC50 (Streptococcus pneumoniae [9]): 2 mg/L (≈ 5.98 µM); MIC90 (Streptococcus pneumoniae [9]): 4 mg/L (≈ 12 µM)
CN[C@H](CC(C)C)C(=O)N[C@H]1C(=O)N[C@@H](CC(N)=O)C(=O)N[C@H]2C(=O)N[C@H]3C(=O)N[C@H](C(=O)N[C@H](C(=O)O)c4cc(O)cc(O)c4-c4cc3ccc4O)[C@H](O)c3ccc(c(Cl)c3)Oc3cc2cc(c3O[C@@H]2O[C@H](CO)[C@@H](O)[C@H](O)[C@H]2O[C@H]2C[C@](C)(N)[C@H](O)[C@H](C)O2)Oc2ccc(cc2Cl)[C@H]1O [VANCOMYCIN]	1 mg/L (≈ 0.69 µM)	4 mg/L (≈ 2.76 µM)			4 mg/L (≈ 2.76 µM)	8 mg/L (≈ 5.52 µM)	1 mg/L (≈ 0.69 µM)	4 mg/L (≈ 2.76 µM)			> 16 mg/L	> 16 mg/L	1 mg/L (≈ 0.69 µM)	1 mg/L (≈ 0.69 µM)	2 mg/L (≈ 1.38 µM)	4 mg/L (≈ 2.76 µM)	2 mg/L (≈ 1.38 µM)	4 mg/L (≈ 2.76 µM)	2 mg/L (≈ 1.38 µM)	4 mg/L (≈ 2.76 µM)	MIC50 (Staphylococcus aureus [7]): 1 mg/L (≈ 0.69 µM); MIC90 (Staphylococcus aureus [7]): 2 mg/L (≈ 1.38 µM); MIC50 (Enterococcus faecalis [8]): 4 mg/L (≈ 2.76 µM); MIC90 (Enterococcus faecalis [8]): > 16 mg/L

Reference: ChEMBL document CHEMBL1142169, “In vitro antibacterial activity of the pyrrolopyrazolyl-substituted oxazolidinone RWJ-416457” (2007)
